In brackets after ≈: the same amount, converted by molar mass.
Experiments:
Assay type in all cases: functional
Candida tropicalis [1] = experiment: Antifungal activity against Candida tropicalis after 48 hrs by CLSI method
Procedure, shortened: (§1)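 Broth microdilution MICs were run on invasive clinical Candida isolates under CLSI M27-A2, with incubation at 35°C for 48 h before reading. Control strains were C. parapsilosis ATCC 22019 and C. krusei ATCC 6258. MICs were interpreted under the same guideline to place isolates as susceptible, susceptible-dose dependent or resistant, reported as percentage of isolates per category, with MIC range, MIC50 and MIC90.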

Candida albicans [2] = experiment: Antifungal activity against Candida albicans after 48 hrs by CLSI method
Nakaseomyces glabratus [3] = experiment: Antifungal activity against Candida glabrata after 48 hrs by CLSI method
Candida parapsilosis [4] = experiment: Antifungal activity against Candida parapsilosis after 48 hrs by CLSI method; conditions: Lodderomyces parapsilosis; procedure, shortened: as §1
[5] = tested on: Meyerozyma guilliermondii; experiment: Antifungal activity against Candida guilliermondii after 48 hrs by CLSI method
Pichia kudriavzevii [6] = experiment: Antifungal activity against Candida krusei after 48 hrs by CLSI method
Procedure, shortened: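 Broth microdilution MICs were run on invasive clinical Candida isolates under CLSI M27-A2, with incubation at 35°C for 48 h before reading. MICs were interpreted under the same guideline to place isolates as susceptible, susceptible-dose dependent or resistant, reported as percentage of isolates per category, with MIC range, MIC50 and MIC90.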

Clavispora lusitaniae [7] = experiment: Antifungal activity against Candida lusitaniae after 48 hrs by CLSI method
Candida albicans [8] = experiment: Antifungal activity against Candida albicans assessed as susceptible isolates after 48 hrs by CLSI method; procedure, shortened: as §1
Nakaseomyces glabratus [9] = experiment: Antifungal activity against Candida glabrata assessed as susceptible isolates after 48 hrs by CLSI method; procedure, shortened: as §1
Candida tropicalis [10] = experiment: Antifungal activity against Candida tropicalis assessed as susceptible isolates after 48 hrs by CLSI method; procedure, shortened: as §1
Candida parapsilosis [11] = experiment: Antifungal activity against Candida parapsilosis assessed as susceptible isolates after 48 hrs by CLSI method; procedure, shortened: as §1
[12] = tested on: Meyerozyma guilliermondii; experiment: Antifungal activity against Candida guilliermondii assessed as susceptible isolates after 48 hrs by CLSI method; procedure, shortened: as §1
Pichia kudriavzevii [13] = experiment: Antifungal activity against Candida krusei assessed as susceptible isolates after 48 hrs by CLSI method; procedure, shortened: as §1
Clavispora lusitaniae [14] = experiment: Antifungal activity against Candida lusitaniae assessed as susceptible isolates after 48 hrs by CLSI method; procedure, shortened: as §1
Candida albicans [15] = experiment: Antifungal activity against Candida albicans assessed as resistant isolates after 48 hrs by CLSI method; procedure, shortened: as §1
Nakaseomyces glabratus [16] = experiment: Antifungal activity against Candida glabrata assessed as resistant isolates after 48 hrs by CLSI method; procedure, shortened: as §1
Candida tropicalis [17] = experiment: Antifungal activity against Candida tropicalis assessed as resistant isolates after 48 hrs by CLSI method; procedure, shortened: as §1
Candida parapsilosis [18] = experiment: Antifungal activity against Candida parapsilosis assessed as resistant isolates after 48 hrs by CLSI method; procedure, shortened: as §1
[19] = tested on: Meyerozyma guilliermondii; experiment: Antifungal activity against Candida guilliermondii assessed as resistant isolates after 48 hrs by CLSI method; procedure, shortened: as §1
Pichia kudriavzevii [20] = experiment: Antifungal activity against Candida krusei assessed as resistant isolates after 48 hrs by CLSI method; procedure, shortened: as §1
Clavispora lusitaniae [21] = experiment: Antifungal activity against Candida lusitaniae assessed as resistant isolates after 48 hrs by CLSI method; procedure, shortened: as §1
Candida albicans [22] = experiment: Antifungal activity against Candida albicans assessed as susceptible dose-dependent isolates after 48 hrs by CLSI method; procedure, shortened: as §1
Nakaseomyces glabratus [23] = experiment: Antifungal activity against Candida glabrata assessed as susceptible dose-dependent isolates after 48 hrs by CLSI method; procedure, shortened: as §1
Candida tropicalis [24] = experiment: Antifungal activity against Candida tropicalis assessed as susceptible dose-dependent isolates after 48 hrs by CLSI method; procedure, shortened: as §1
Candida parapsilosis [25] = experiment: Antifungal activity against Candida parapsilosis assessed as susceptible dose-dependent isolates after 48 hrs by CLSI method; procedure, shortened: as §1
[26] = tested on: Meyerozyma guilliermondii; experiment: Antifungal activity against Candida guilliermondii assessed as susceptible dose-dependent isolates after 48 hrs by CLSI method; procedure, shortened: as §1
Pichia kudriavzevii [27] = experiment: Antifungal activity against Candida krusei assessed as susceptible dose-dependent isolates after 48 hrs by CLSI method; procedure, shortened: as §1
Clavispora lusitaniae [28] = experiment: Antifungal activity against Candida lusitaniae assessed as susceptible dose-dependent isolates after 48 hrs by CLSI method; procedure, shortened: as §1

With C[C@@H](c1ncncc1F)[C@](O)(Cn1cncn1)c1ccc(F)cc1F [VORICONAZOLE] the MIC50 (Candida tropicalis [1]) was 0.12 mg/L (≈ 0.344 µM), the MIC90 (Candida tropicalis [1]) was 0.12 mg/L (≈ 0.344 µM) and the MIC (Candida albicans [2]) was 0.015 mg/L (≈ 0.0429 µM). For the same compound, the MIC50 (Candida albicans [2]) was 0.015 mg/L (≈ 0.0429 µM), the MIC90 (Candida albicans [2]) was 0.03 mg/L (≈ 0.0859 µM) and the MIC50 (Nakaseomyces glabratus [3]) was 0.5 mg/L (≈ 1.43 µM). The MIC90 (Nakaseomyces glabratus [3]) was 1 mg/L (≈ 2.86 µM), the MIC50 (Candida parapsilosis [4]) was 0.03 mg/L (≈ 0.0859 µM) and the MIC90 (Candida parapsilosis [4]) was 0.06 mg/L (≈ 0.172 µM). For the same compound, the MIC50 [5] was 0.06 mg/L (≈ 0.172 µM), the MIC90 [5] was 0.12 mg/L (≈ 0.344 µM) and the MIC50 (Pichia kudriavzevii [6]) was 0.5 mg/L (≈ 1.43 µM). For the same compound, the MIC90 (Pichia kudriavzevii [6]) was 0.5 mg/L (≈ 1.43 µM), the MIC (Clavispora lusitaniae [7]) was 0.015 mg/L (≈ 0.0429 µM) and the MIC50 (Clavispora lusitaniae [7]) was 0.015 mg/L (≈ 0.0429 µM). It also gave an MIC90 (Clavispora lusitaniae [7]) of 0.015 mg/L (≈ 0.0429 µM), an Activity (Candida albicans [8]) of 100% and an Activity (Nakaseomyces glabratus [9]) of 94%. For the same compound, the Activity (Candida tropicalis [10]) was 100%, the Activity (Candida parapsilosis [11]) was 100% and the Activity [12] was 97%. For the same compound, the Activity (Pichia kudriavzevii [13]) was 95%, the Activity (Clavispora lusitaniae [14]) was 100% and the Activity (Candida albicans [15]) was 0%. For the same compound, the Activity (Nakaseomyces glabratus [16]) was 4%, the Activity (Candida tropicalis [17]) was 0% and the Activity (Candida parapsilosis [18]) was 0%. It also gave an Activity [19] of 0%, an Activity (Pichia kudriavzevii [20]) of 3% and an Activity (Clavispora lusitaniae [21]) of 0%. For the same compound, the Activity (Candida albicans [22]) was 0%, the Activity (Nakaseomyces glabratus [23]) was 2% and the Activity (Candida tropicalis [24]) was 0%. For the same compound, the Activity (Candida parapsilosis [25]) was 0%, the Activity [26] was 3% and the Activity (Pichia kudriavzevii [27]) was 3%. The Activity (Clavispora lusitaniae [28]) was 0%.

Source: ChEMBL document CHEMBL1275451, “In vitro susceptibilities of invasive isolates of Candida species: rapid increase in rates of fluconazole susceptible-dose dependent Candida glabrata isolates” (2008)
